Results reported in ChEMBL document CHEMBL4330106, “A new class of pentapeptide KISS1 receptor agonists with hypothalamic-pituitary-gonadal axis activation” (Bioorg Med Chem Lett, 2019).

Columns and labels:
[1] = Stability in Sprague-Dawley rat serum assessed as parent compound remaining at 10 ug/ml measured immediately by LC-MS/MS analysis; format: ADME, cell-free; details: read-out: Stability
Summary of the method: (§1)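 10 µL of 10 μg/mL aqueous peptide stock added to 990 μL pre-warmed SD rat serum (final 0.1 μg/mL), 37 °C. Aliquots taken at 0, 5, 15, 30, 60, 120 min. Quenched with formic acid/methanol and acetonitrile, centrifuged, internal standard added, quantified by LC/MS/MS. Result is percent remaining; n = 2.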

[2] = molecular target: KiSS-1 receptor (Homo sapiens, UniProt Q969F8); experiment: Agonist activity at human KISS1R expressed in CHO cells assessed as increase in calcium mobilization measured at 2 secs interval for 2 mins by fluo-4 NW dye based FLIPR assay; format: functional, cell-based
Summary of the method: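 Ligand-induced Ca2+ rise in CHO cells expressing human KISS1R, read on a fluorometric imaging plate reader (FLIPR); agonist potency reported as EC50 (nM).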

[3] = Stability in Sprague-Dawley rat serum assessed as parent compound remaining at 10 ug/ml measured after 120 mins by LC-MS/MS analysis; format: ADME, cell-free; details: read-out: Stability; summary of the method: as §1
[4] = Stability in Sprague-Dawley rat serum assessed as parent compound remaining at 10 ug/ml measured after 30 mins by LC-MS/MS analysis; format: ADME, cell-free; details: read-out: Stability; summary of the method: as §1
[5] = Stability in Sprague-Dawley rat serum assessed as parent compound remaining at 10 ug/ml measured after 5 mins by LC-MS/MS analysis; format: ADME, cell-free; details: read-out: Stability; summary of the method: as §1
[6] = Half life in Sprague-Dawley rat serum at 10 ug/ml by LC-MS/MS analysis; format: ADME, cell-free; summary of the method: as §1
[7] = Stability in Sprague-Dawley rat serum assessed as parent compound remaining at 10 ug/ml measured after 15 mins by LC-MS/MS analysis; format: ADME, cell-free; details: read-out: Stability; summary of the method: as §1
[8] = Stability in Sprague-Dawley rat serum assessed as parent compound remaining at 10 ug/ml measured after 60 mins by LC-MS/MS analysis; format: ADME, cell-free; details: read-out: Stability; summary of the method: as §1

Chain of KiSS-1 receptor (Q969F8 whole entry): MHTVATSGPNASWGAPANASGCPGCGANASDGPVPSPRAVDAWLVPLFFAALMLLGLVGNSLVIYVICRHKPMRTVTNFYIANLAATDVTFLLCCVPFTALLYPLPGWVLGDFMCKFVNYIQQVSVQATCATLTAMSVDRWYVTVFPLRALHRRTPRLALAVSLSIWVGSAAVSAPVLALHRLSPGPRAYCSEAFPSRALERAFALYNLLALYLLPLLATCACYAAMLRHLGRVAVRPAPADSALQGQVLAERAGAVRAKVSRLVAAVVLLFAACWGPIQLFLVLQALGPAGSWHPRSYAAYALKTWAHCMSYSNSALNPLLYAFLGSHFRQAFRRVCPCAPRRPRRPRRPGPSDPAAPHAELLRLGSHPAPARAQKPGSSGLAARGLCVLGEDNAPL

remaining at 0 min, 10 ug/ml [1]: 100%
EC50 [2]: 0.087 nM
remaining at 2 h, 10 ug/ml [3]: < 0.5%
remaining at 0.5 h, 10 ug/ml [4]: < 0.5%
remaining at 5 min, 10 ug/ml [5]: 1.5%
half-life at 10 ug/ml [6]: < 5 min
remaining at 0.25 h, 10 ug/ml [7]: < 0.5%
remaining at 1 h, 10 ug/ml [8]: < 0.5%
Compound: CC(C)C[C@H](NC(=O)CNC(=O)[C@H](Cc1ccccc1)NC(=O)[C@H](CO)NC(=O)[C@H](CC(N)=O)NC(=O)[C@H](Cc1c[nH]c2ccccc12)NC(=O)[C@H](CC(N)=O)NC(=O)[C@@H](N)Cc1ccc(O)cc1)C(=O)N[C@@H](CCCNC(=N)N)C(=O)N[C@@H](Cc1ccccc1)C(N)=O [KISSPEPTIN-10]
